These results are taken from ChEMBL document CHEMBL1123395, “Correlation of the in vitro cytotoxic and in vivo antitumor activities of gold(I) coordination complexes” (J Med Chem, 1986).

pIC50: −log10 of the molar value.

For one test, the system named is B16. In words: Concentration that reduces the number of colonies formed by 50% in a clonogenic assay with B16 mouse melanoma cells. Type of test: functional, cell-based. In short, it runs like this: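 B16 melanoma F10 monolayers were grown in MEM with 10% calf serum. Cells were plated at 5000/plate and attached overnight. They were exposed to compound for 2 h, diluted from a 2 mM ethanol stock into MEM, then washed with PBS. Colonies of more than 50 cells were grown for 5 days at 37 °C and stained with crystal violet, in triplicate. IC50 is the 50% reduction in colonies versus controls.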

For test [1], the system named is P388. In words: Concentration that reduces the number of colonies formed by 50% in a clonogenic assay with P388 leukemia cells. In kind it is functional, cell-based, Mus musculus. In short, it runs like this: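 P388 cells were kept in suspension culture. Colony-forming assay was run in 0.17% agarose, with colony formation and IC50 (50% reduction in colonies versus controls) measured as in the B16 assay. That assay used a 2 h exposure and 5 days of colony growth.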

The next test has as its system Mus musculus. Kind of test: Maximally tolerated dose (MTD) in tumor bearing mice on a daily times 5 ip regimen. In kind it is functional, organism-based. In short, it runs like this: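 B6D2F1 mice inoculated ip with 10^6 P388 leukemia cells, randomized into groups of six after the inoculum was checked sterile in thioglycolate broth. Dosing ip on days 1-5, starting 24 h after inoculation. Vehicle was DMA, ethanol and Cremophor (10% final), diluted with saline for lower doses and prepared just before injection. Mortality monitored daily up to 45 days.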

The test system of test [2] is P388. In words: Antitumor activity expressed as increase in median life span (ILS) measured in mice inoculated (ip) with P388 leukemia cells. In kind it is functional, organism-based. To be noted: Mus musculus. In short, it runs like this:
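Mice B6D2F1, inoculated ip with 10^6 P388 leukemia cells. After 24 h, with the inoculum confirmed free of bacteria by thioglycolate broth, mice were randomized into groups of six. Dosing was ip on days 1-5. The vehicle held DMA, ethanol and Cremophor at 10% final, with dilutions in saline. Mice were monitored daily for 45 days. ILS is the % increase in MST over untreated controls. The value reported is the maximum ILS from dose-response studies bracketing the maximally tolerated dose.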

Test [3] relates to P388. Kind of test: Ratio of in vitro cytotoxic potency in P388 / B16 cell lines. Type of test: functional, cell-based. To be noted: Mus musculus. In short, it runs like this: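 Ratio of IC50 in the P388 colony-forming assay (0.17% agarose) to IC50 in the B16 clonogenic assay. Both assays used a 2 h drug exposure and counted colonies against controls.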

A word on the pIC50: it is the negative decadic logarithm of the IC50, by convention in mol/L. With “GOLD SODIUM THIOMALATE [listing 1 of 2 here]”, the pIC50 in the test with B16 was 4.22; with P388 [1] it was 4.00.
Take “GOLD SODIUM THIOMALATE [listing 2 of 2 here]”: the MTD in the test on Mus musculus was found to be 300 µM/kg. This substance also yielded an ILSmax in the test on P388 [2] of 24%. In addition, the Ratio with P388 [3] was found to be 1.67.
